Source: ChEMBL document CHEMBL2177065, “14-Alkoxy- and 14-acyloxypyridomorphinans: μ agonist/δ antagonist opioid analgesics with diminished tolerance and dependence side effects” (J Med Chem, 2012)
pEC50, pKi: −log10 of the molar value. Active and inactive are the calls of the source.

Key:
[1] = target: T1, Mu-type opioid receptor (Homo sapiens, UniProt P35372); assay: Agonist activity at human mu opioid receptor expressed in CHO cells assessed as [35S]GTPgammaS binding at 10 uM by scintillation counting analysis; assay type: functional, cell-based
In short: (§1)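 Human KOR or MOR in CHO cell membranes (50 µg protein), 3 h at 25 °C, pH 7.4 Tris buffer with 100 mM NaCl, 10 mM MgCl2, 1 mM EDTA, 1 mM DTT, 0.1% BSA, GDP 40 µM and [35S]GTP-γ-S 50 pM. Stimulation = (S−B)/B×100, with Emax relative to U69,593 (KOR) or DAMGO (MOR). Curves were ten points, ≥3 experiments pooled. Antagonist Ke was taken from the shift in standard agonist EC50.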

[2] = target: T2, Kappa-type opioid receptor (Homo sapiens, UniProt P41145); assay: Displacement of [3H]U69,593 from human kappa opioid receptor expressed in CHO cells by scintillation counting analysis; assay type: cell-based
[3] = species on record: Homo sapiens; assay: Selectivity ratio of Ki for human mu opioid receptor to Ki for human delta opioid receptor
[4] = tested on: Delta-type opioid receptor; assay: Antagonist activity at delta opioid receptor expressed in rat/mouse NG108-15 cells assessed as [35S]GTPgammaS binding by scintillation counting analysis; assay type: functional, cell-based
In short: as §1, with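 “NG108-15” for “Human KOR or MOR in CHO”, “pM. Nonspecific binding with 40 µM GTP-γ-S; filtration and scintillation counting.” for “pM.”, “DADLE.” for “U69,593 (KOR) or DAMGO (MOR).”, “pooled.” for “pooled. Antagonist”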

[5] = target: T3, Delta-type opioid receptor (Homo sapiens, UniProt P41143); assay: Displacement of [3H]DADLE from human delta opioid receptor expressed in CHO cells by scintillation counting analysis; assay type: cell-based
[6] = species on record: Homo sapiens; assay: Selectivity ratio of Ki for human kappa opioid receptor to Ki for human delta opioid receptor
[7] = target: T1, Mu-type opioid receptor; assay: Displacement of [3H]DAMGO from human mu opioid receptor expressed in CHO cells by scintillation counting analysis; assay type: cell-based
[8] = target: T2, Kappa-type opioid receptor; assay: Agonist activity at human kappa opioid receptor expressed in CHO cells assessed as [35S]GTPgammaS binding at 10 uM by scintillation counting analysis; assay type: functional, cell-based; in short: as §1
[9] = tested on: Delta-type opioid receptor; assay: Agonist activity at delta opioid receptor expressed in rat/mouse NG108-15 cells assessed as [35S]GTPgammaS binding at 10 uM by scintillation counting analysis; assay type: functional, cell-based
In short: as §1, with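 “NG108-15” for “Human KOR or MOR in CHO”, “pM. Nonspecific binding with 40 µM GTP-γ-S; filtration and scintillation counting.” for “pM.”, “DADLE.” for “U69,593 (KOR) or DAMGO (MOR).”, “pooled.” for “pooled. Antagonist”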

[10] = target: T2, Kappa-type opioid receptor; assay: Agonist activity at human kappa opioid receptor expressed in CHO cells assessed as [35S]GTPgammaS binding by scintillation counting analysis relative to U69,593; assay type: functional, cell-based; in short: as §1
[11] = target: T2, Kappa-type opioid receptor; assay: Agonist activity at human kappa opioid receptor expressed in CHO cells assessed as [35S]GTPgammaS binding by scintillation counting analysis; assay type: functional, cell-based; in short: as §1
[12] = tested on: Mus musculus; assay: Antinociceptive activity in ICR mouse assessed as warm-water tail-withdrawal latency at 1 nmol, icv by tail flick assay; assay type: functional
In short: (§2)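 Male ICR mice dosed i.c.v. in 5 µL (test compounds in 100% DMSO, morphine in water) under light ether anaesthesia. Tail withdrawal from 55 °C water, 10 s cutoff, tested 10–180 min post-injection. %MPE computed against pre-drug baseline. A50 with 95% confidence limits by linear regression at time of peak effect.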

[13] = target: T1, Mu-type opioid receptor; assay: Agonist activity at human mu opioid receptor expressed in CHO cells assessed as [35S]GTPgammaS binding by scintillation counting analysis relative to DAMGO; assay type: functional, cell-based; in short: as §1
[14] = target: T1, Mu-type opioid receptor; assay: Agonist activity at human mu opioid receptor expressed in CHO cells assessed as [35S]GTPgammaS binding by scintillation counting analysis; assay type: functional, cell-based; in short: as §1
[15] = tested on: Mus musculus; assay: Antinociceptive activity in icv dosed ICR mouse assessed as warm-water tail-withdrawal latency by tail flick assay in presence of naloxone; assay type: functional, organism-based
[16] = tested on: Mus musculus; assay: Antinociceptive activity in icv dosed ICR mouse assessed as warm-water tail-withdrawal latency by tail flick assay; assay type: functional; in short: as §2
[17] = Agonist activity at delta opioid receptor expressed in rat/mouse NG108-15 cells assessed as [35S]GTPgammaS binding by scintillation counting analysis relative to DADLE; assay type: functional, cell-based
In short: as §1, with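 “NG108-15” for “Human KOR or MOR in CHO”, “pM. Nonspecific binding with 40 µM GTP-γ-S; filtration and scintillation counting.” for “pM.”, “DADLE.” for “U69,593 (KOR) or DAMGO (MOR).”, “pooled.” for “pooled. Antagonist”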

[18] = target: T2, Kappa-type opioid receptor; assay: Binding affinity to kappa opioid receptor by radioligand binding assay
[19] = target: T3, Delta-type opioid receptor; assay: Binding affinity to delta opioid receptor by radioligand binding assay
In short: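 Membranes from CHO cells stably expressing human DOR; [³H]DADLE at ~2 nM, displaced by 10 drug concentrations. Incubated 2 h at 25 °C in 50 mM Tris-HCl pH 7.4 with protease inhibitors, ~30 µg protein; triplicates; filtration and scintillation counting. Nonspecific binding defined with 20 µM levallorphan. Three experiments pooled and fitted for IC50.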

[20] = target: T1, Mu-type opioid receptor; assay: Binding affinity to mu opioid receptor by radioligand binding assay
[21] = tested on: Mus musculus; assay: Antinociceptive activity in ICR mouse assessed as warm-water tail-withdrawal latency at 10 nmol, icv by tail flick assay; assay type: functional; in short: as §2
[22] = tested on: CHO; assay: Activity at human MOR/mouse DOR expressed in CHO cells assessed as increase in forskolin-stimulated cAMP accumulation at 30 nM after drug exposure for 20 hrs followed by washout in the presence of naloxone; assay type: functional, cell-based
In short: (§3)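 MOR/DOR co-expressing CHO cells (mouse N-cMyc DOR + human MOR) exposed 20 h to drug, then washed three times with serum-free medium and preincubated 20 min at 37 °C with IBMX 500 µM. Then 10 min at 37 °C with forskolin 100 µM/IBMX 500 µM, with or without 10 µM naloxone. Read-out was cAMP by [3H]cAMP–protein kinase binding against a standard curve. Mean of n=3.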

[23] = Activity at human MOR/mouse DOR expressed in CHO cells assessed as inhibition of DAMGO-mediated forskolin-stimulated cAMP accumulation at 30 nM after 20 hrs by scintillation counting analysis; assay type: functional
In short: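 CHO cells stably co-expressing human MOR and cMyc-tagged mouse DOR were pretreated 20 h with 30 nM drug or medium, then washed. They were preincubated 20 min with 500 µM IBMX, then given 15 min with IBMX, 100 µM forskolin and graded DAMGO at 37 °C. cAMP was measured by [3H]cAMP–protein kinase binding against a standard curve.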

[24] = tested on: CHO; assay: Activity at human MOR/mouse DOR expressed in CHO cells assessed as increase in forskolin-stimulated cAMP accumulation at 30 nM after drug exposure for 20 hrs followed by washout; assay type: functional, cell-based; in short: as §3
[25] = tested on: Mus musculus; assay: Antinociceptive activity in icv dosed ICR mouse assessed as warm-water tail-withdrawal latency administered bid for 3 days; assay type: functional

T2 sequence (P41145 whole entry): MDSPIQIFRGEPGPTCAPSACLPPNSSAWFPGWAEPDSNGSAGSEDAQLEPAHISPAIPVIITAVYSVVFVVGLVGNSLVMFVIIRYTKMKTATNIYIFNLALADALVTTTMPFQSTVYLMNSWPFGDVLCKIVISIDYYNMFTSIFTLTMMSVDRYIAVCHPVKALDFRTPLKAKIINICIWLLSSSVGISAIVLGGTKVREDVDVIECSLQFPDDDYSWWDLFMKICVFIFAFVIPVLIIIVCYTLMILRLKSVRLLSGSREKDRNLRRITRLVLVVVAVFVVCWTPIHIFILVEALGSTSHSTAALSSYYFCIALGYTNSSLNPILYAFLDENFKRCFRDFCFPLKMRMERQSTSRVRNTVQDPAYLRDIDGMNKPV
T3 sequence (P41143 whole entry): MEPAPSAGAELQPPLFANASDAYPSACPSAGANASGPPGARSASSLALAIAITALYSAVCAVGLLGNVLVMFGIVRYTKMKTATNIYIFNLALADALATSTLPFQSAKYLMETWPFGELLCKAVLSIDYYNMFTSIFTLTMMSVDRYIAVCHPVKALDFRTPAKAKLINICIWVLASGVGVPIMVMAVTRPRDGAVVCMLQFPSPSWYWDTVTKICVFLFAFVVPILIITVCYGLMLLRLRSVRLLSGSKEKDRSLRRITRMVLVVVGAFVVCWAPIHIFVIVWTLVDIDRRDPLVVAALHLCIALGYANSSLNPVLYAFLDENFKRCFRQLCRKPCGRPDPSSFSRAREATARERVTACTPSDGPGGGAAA
T1 sequence (P35372 whole entry): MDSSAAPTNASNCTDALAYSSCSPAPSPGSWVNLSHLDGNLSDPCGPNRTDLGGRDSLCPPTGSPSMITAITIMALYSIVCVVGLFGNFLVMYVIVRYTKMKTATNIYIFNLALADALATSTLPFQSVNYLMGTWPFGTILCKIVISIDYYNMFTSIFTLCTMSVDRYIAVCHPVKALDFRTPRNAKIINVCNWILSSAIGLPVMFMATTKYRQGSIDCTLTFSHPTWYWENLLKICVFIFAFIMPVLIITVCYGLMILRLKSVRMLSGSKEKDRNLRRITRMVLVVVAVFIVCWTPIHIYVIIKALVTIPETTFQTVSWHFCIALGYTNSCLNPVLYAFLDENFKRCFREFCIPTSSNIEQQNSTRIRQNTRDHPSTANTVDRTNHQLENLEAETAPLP

Row | Structure (SMILES) | Activity [1] | pKi [2] | Ratio Ki [3] | Ke [4] | pKi [5] | Ratio Ki [6] | pKi [7] | Activity [9] | Emax [10] | pEC50 [11] | Emax [13] | pEC50 [14] | further results
1 | Oc1ccc2c3c1O[C@H]1c4ncc(-c5ccc(Cl)cc5)cc4C=C4[C@@H](C2)N(CC2CC2)CC[C@]431 | inactive | 8.22 | 4.8 | 0.58 nM | 8.57 | 2.2 | 7.89 | inactive |  |  |  |  | Activity [8]: inactive
2 | O=C(CCc1ccccc1)O[C@@]12Cc3cc(-c4ccc(Cl)cc4)cnc3[C@@H]3Oc4c(O)ccc5c4[C@@]31CCN(CC1CC1)[C@@H]2C5 | inactive | 7.92 | 0.62 | 1.86 nM | 8.38 | 2.9 | 8.59 | inactive | 25% | 7.89 |  |  | 
3 | CN1CC[C@]23c4c5ccc(O)c4O[C@H]2c2ncc(-c4ccc(Cl)cc4)cc2C[C@@]3(OC/C=C/c2ccccc2)[C@H]1C5 |  | 8.81 | 0.36 |  | 8.94 | 1.4 | 9.39 |  |  |  | 130% | 8.37 | %max [12]: 91%; Activity [15]: inactive; A50 [16]: 0.23 nmol; Activity [16]: Dose-dependent effect; Emax [17]: 84%
4 | Oc1ccc2c3c1O[C@H]1c4ncc(-c5ccc(Cl)cc5)cc4C[C@@]4(OC/C=C/c5ccccc5)[C@@H](C2)N(CC2CC2)CC[C@]314 | inactive | 8.48 | 0.81 |  | 8.43 | 0.89 | 8.52 | inactive |  |  |  |  | 
5 | CN1CC[C@]23c4c5ccc(O)c4O[C@H]2c2ncc(-c4ccc(Cl)cc4)cc2C[C@@]3(OC(=O)Cc2ccccc2)[C@H]1C5 |  | 7.77 | 1.5 | 3.38 nM | 9.01 | 18 | 8.84 |  | 36% | 6.96 | 122% | 7.06 | Emax [17]: 27%
6 | Oc1ccc2c3c1O[C@H]1c4ncc(-c5ccc(Cl)cc5)cc4C[C@@]4(O)[C@@H](C2)N(CC2CC2)CC[C@]314 |  |  |  |  |  |  |  |  |  |  |  |  | pKi [18]: 7.70; pKi [19]: 8.66; pKi [20]: 7.29
7 | CN1CC[C@]23c4c5ccc(O)c4O[C@H]2c2ncc(-c4ccc(Cl)cc4)cc2C[C@@]3(OC(=O)c2ccccc2)[C@H]1C5 |  | 6.95 | 4.9 | 45 nM | 7.77 | 6.6 | 7.08 | inactive |  |  | 55% | 5.34 | Activity [8]: inactive
8 | O=C(O[C@@]12Cc3cc(-c4ccc(Cl)cc4)cnc3[C@@H]3Oc4c(O)ccc5c4[C@@]31CCN(CC1CC1)[C@@H]2C5)c1ccccc1 | inactive | 6.93 | 2.2 | 218 nM | 7.06 | 1.3 | 6.72 | inactive |  |  |  |  | Activity [8]: inactive
9 | Oc1ccc2c3c1O[C@H]1c4ncc(-c5ccc(Cl)cc5)cc4C[C@@]4(OCc5ccccc5)[C@@H](C2)N(CC2CC2)CC[C@]314 | inactive | 8.27 | 4.4 | 0.64 nM | 8.72 | 2.8 | 8.07 | inactive | 15% | 7.57 |  |  | 
10 | CO[C@@]12Cc3cc(-c4ccc(Cl)cc4)cnc3[C@@H]3Oc4c(O)ccc5c4[C@@]31CCN(C)[C@@H]2C5 |  | 7.55 | 4.8 | 1.6 nM | 8.79 | 17 | 8.10 | inactive | 36% | 6.20 | 118% | 6.42 | %max [21]: 98%; Activity [15]: inactive; A50 [16]: 1.44 nmol; Activity [16]: Dose-dependent effect
11 | CO[C@@]12Cc3cc(-c4ccc(Cl)cc4)cnc3[C@@H]3Oc4c(O)ccc5c4[C@@]31CCN(CC1CC1)[C@@H]2C5 | inactive | 8.27 | 22 |  | 8.71 | 2.8 | 7.38 | inactive |  |  |  |  | 
12 | O=C(Cc1ccccc1)O[C@@]12Cc3cc(-c4ccc(Cl)cc4)cnc3[C@@H]3Oc4c(O)ccc5c4[C@@]31CCN(CC1CC1)[C@@H]2C5 | inactive | 8.51 | 0.78 | 0.37 nM | 8.88 | 2.3 | 8.98 | inactive | 34% | 7.59 |  |  | 
13 | CN1CC[C@]23c4c5ccc(O)c4O[C@H]2c2ncc(-c4ccc(Cl)cc4)cc2C[C@@]3(OC(=O)CCc2ccccc2)[C@H]1C5 |  | 8.36 | 0.98 | 1.64 nM | 9.02 | 4.6 | 9.03 |  | 16% | 6.87 | 105% | 7.32 | Emax [17]: 59%
14 | CN1CC[C@]23c4c5ccc(O)c4O[C@H]2c2ncc(-c4ccc(Cl)cc4)cc2C[C@@]3(OCc2ccccc2)[C@H]1C5 |  | 7.31 | 2.6 | 4.54 nM | 8.75 | 28 | 8.33 |  | 32% | 6.67 | 119% | 6.52 | Emax [17]: 52%
15 | Oc1ccc2c3c1O[C@H]1c4ncc(-c5ccc(Cl)cc5)cc4C[C@@]4(OCCCc5ccccc5)[C@@H](C2)N(CC2CC2)CC[C@]314 |  |  |  | 0.091 nM |  |  |  | inactive |  |  | 72% |  | %max [12]: 75%; Activity [15]: inactive; Activity [22]: inactive; Emax at 0.03 µM [23]: 40%; Activity [24]: inactive; A50 [16]: 0.35 nmol; Activity [16]: Dose-dependent effect; Activity [8]: inactive; A50 [25]: 2.78 nmol
16 | CN1CC[C@]23c4c5ccc(O)c4O[C@H]2c2ncc(-c4ccc(Cl)cc4)cc2C[C@@]3(O)[C@H]1C5 |  |  |  |  |  |  |  |  |  |  |  |  | pKi [18]: 6.33; pKi [19]: 8.41; pKi [20]: 6.64
